tolC growth inh: blocks growth of E. coli BW25113 tolC mutant. OD615. growth inhibition, % at 10 µM (by protocol). 2.2% of 65,000 active. AID 573;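 active = growth inhibition at or above a cutoff equal to the mean over every tested compound plus 3 SD, cut at about 60% in these data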;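 also: growth measured after 20 h incubation at 37 °C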
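Signal: optical density read at 615 nm; Assay system: E. coli ΔtolC::kan strain BW25113; Times: 20 h incubation with compound, 37 °C; Dosing: 10 µM final, single dose.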
PostGolgi yeast: growth inhibition of a yeast mutant, post-Golgi transport screen; AID 739; post-Golgi transport phenotypic cell assay; 0.9% of 98,000 active; inhibition, % at 10 µM;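 also: yeast cells grown in 1536-well plates; yeast grown about 18 h at 30C before absorbance read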
hDAT+cocaine: changed human dopamine transporter uptake under cocaine IC80; 1.3% of 110,000 active; Q01959; AID 449768; LLC-PK1 hDAT cells, [14C]-dopamine uptake with cocaine IC80; actives deviate in either direction; B-score at 10 µM;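 active = Z score or B-score, a plate-position-corrected score, falls beyond the plate's 99.7% confidence bounds, in either direction; inactive = both scores lie inside the 99.7% bounds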;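 also: scored against the spread of the other compound wells on the same plate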
D1 allo mod: allosteric modulators of human D1 dopamine receptor; P21728; HEK293 D1, CRE-luciferase, dopamine EC30 potentiation; actives deviate in either direction; B-score at 10 µM; 5.9% of 58,000 active; AID 641;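 active = luminescence count or its row- and column-corrected plate score outside the 99.7% band of the plate's sample wells, on either side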
Target sequence (P21728 whole entry, looked up): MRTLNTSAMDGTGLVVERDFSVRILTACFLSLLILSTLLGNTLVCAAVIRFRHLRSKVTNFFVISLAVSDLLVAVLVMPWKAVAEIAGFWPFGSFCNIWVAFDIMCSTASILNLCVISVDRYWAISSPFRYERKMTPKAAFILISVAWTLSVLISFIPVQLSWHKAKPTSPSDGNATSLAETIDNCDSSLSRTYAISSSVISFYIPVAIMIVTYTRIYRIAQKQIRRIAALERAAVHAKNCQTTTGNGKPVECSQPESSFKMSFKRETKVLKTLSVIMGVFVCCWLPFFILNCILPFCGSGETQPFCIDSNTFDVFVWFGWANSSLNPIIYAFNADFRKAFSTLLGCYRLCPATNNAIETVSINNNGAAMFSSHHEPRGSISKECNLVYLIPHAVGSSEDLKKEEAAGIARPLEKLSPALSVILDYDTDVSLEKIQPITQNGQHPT
E coli WT exp: growth inhibitors of E. coli BW25113 wild type; 0.15% of 98,000 active; OD600 absorbance; growth inhibition, % at 100 µM;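 active = growth inhibition above about 50% at one test dose, limit read from the data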;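 also: growth measured after 20 h incubation at 37 °C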
PostGolgi ctrl: inhibits growth of the yeast control strain; efflux-deficient yeast background strain, growth absorbance A615, 16 h; inhibition, % at 10 µM; 5% of 98,000 active; AID 738
Starred values were filed as active, the others as inactive; nt = not tested or not shown. Shown are actives, neighbours in structure and some others; about 9.3% of the full set was active somewhere. Rule as the data show it, unless noted: active = inhibition above about 30%; inactive = the rest.

SMILES	tolC growth inh	PostGolgi yeast	hDAT+cocaine	D1 allo mod	E coli WT exp	PostGolgi ctrl
COc1cccc(NS(=O)(=O)c2c(C)cc(C)cc2C)c1	22.3	-4.3	1.52	-2.5	6.0	32.0*
COc1ccc(NC(=O)NCCCN2CCN(c3cc(C)ccc3C)CC2)cc1	21.1	6.4	-1.93	-6.12*	17.0	3.2
CC(C)(C)n1nnnc1C(c1ccc(Cl)cc1)N(Cc1cccnc1)Cc1ccco1 (configuration not stated)	nt	nt	0.147	nt	nt	nt
Clc1ccc2nc(-c3ccc(Br)s3)cn2c1	nt	-3.9	-0.00101	nt	-17.0	31.4*
N#Cc1c(N)nc(SCC(=O)OCc2ccccc2)c(C#N)c1-c1ccco1	11.6	10.0	-0.606	0.889	1.0	6.0
CCCC1CCc2c(sc(N)c2C(N)=O)C1 (configuration not stated)	nt	31.5*	-0.0919	nt	9.0	8.3
CC1(C(=O)c2ccccc2)C2c3c(ccc4ccccc34)OC(=O)C21C(=O)N1CCOCC1 (configuration not stated)	nt	6.0	1.1	nt	-4.0	46.4*
O=C(NCCc1ccccc1)C1CCN(c2nc3ccccc3o2)CC1	-5.0	-0.3	-0.66	0.316	-11.0	5.6
Cc1ccc(-n2[nH]c(C)c(/C=C3/C=Nc4ccccc43)c2=O)cc1C	nt	nt	-0.541	nt	nt	nt
COc1ccc(-c2nsc3c(N4CCCC4)ncnc23)cc1	-5.8	2.7	1.03	-4.38*	-7.0	8.1
CCC(=O)Nc1c(C#N)c2nc3ccccc3nc2n1-c1ccccc1C	25.9	3.4	0.482	3.66	-17.0	6.3
O=C(NC(CSSCC(NC(=O)c1ccccc1)C(=O)O)C(=O)O)c1ccccc1 (configuration not stated)	nt	nt	-1.73	nt	nt	nt
Cc1sc2ncnc(SCC(=O)N3CCN(C(=O)c4ccco4)CC3)c2c1C	3.0	1.0	1.97	3.12	1.0	12.7
Cc1ccc2c(c1)C(=O)CC1(CCCC1)O2	nt	nt	-0.0802	nt	nt	nt
CCC(Oc1ccc2c(c1)C(=O)CC(C)(C)O2)C(=O)NCCN1CCCCCC1 (configuration not stated)	-15.7	-2.7	nt	-0.912	-9.0	4.6
COc1ccc(CCCc2nnc(SCC(=O)Nc3ncc(C)s3)o2)cc1	-9.0	0.5	0.81	-0.101	-9.0	42.7*
Cc1cccc(-c2nnc(NC(=O)c3ccc(Cl)cc3)o2)c1	100.0*	94.4*	1.88	-0.623	30.0	81.0*
CCc1cccc(NC(=O)CS(=O)Cc2nc(-c3ccc(C)cc3)oc2C)c1 (configuration not stated)	4.9	-10.0	0.0079	1.52	-9.0	34.5*
COc1ccc(-c2coc3cc(O)ccc3c2=O)cc1	nt	nt	-0.176	nt	nt	nt
C/C(N)=C(/C#N)C(=O)CN1CCCCC1	-9.0	14.9	0.0987	0.92	-15.0	-8.1
O=C(NCc1ccc2c(c1)OCO2)C1CCCN1C(=O)Nc1ccccc1 (configuration not stated)	-12.4	33.2*	-0.0915	0.82	2.0	-1.3
COc1ccccc1CN1[C@@H](CC(C)=O)c2cc(C(F)(F)F)ccc2S1(=O)=O	nt	nt	0.0105	nt	nt	nt
COc1ccc(OC)c(NC(=O)COC(=O)c2c3c(nc4ccccc24)CCCC3)c1	nt	15.8	-0.627	nt	0.0	11.2
CCCCS(=O)CC(COCc1ccccc1)OC(=O)CSc1nc(C)cc(C)n1 (configuration not stated)	7.7	15.4	0.0636	-0.0843	-1.0	19.5
O=C(Nc1ccc2nc(-c3cccs3)[nH]c2c1)c1ccco1	89.6*	3.3	0.0131	-0.442	-2.0	-0.5
SMILES	tolC growth inh	PostGolgi yeast	hDAT+cocaine	D1 allo mod	E coli WT exp	PostGolgi ctrl
O=C(CN1CCCC1)N1CCCc2c1c(=O)oc1ccc(OCc3ccccc3)cc21	-7.5	21.7	2.21*	0.248	5.0	36.1*
COc1ccc(N/C(C)=C2/C(=O)C(=O)N(CCO)C2c2ccc(Br)cc2)cc1 (configuration not stated)	22.1	-5.3	1.46	nt	5.0	6.3
Clc1cccc(Nc2ncnc3ccc(Br)cc23)c1	nt	9.4	-0.131	nt	2.0	46.2*
O=C1CC(=C2c3ccccc3-c3ccccc32)C(=O)N1CCCCN1CCN(c2ccccc2)CC1	nt	nt	0.441	nt	nt	nt
CC(=O)Nc1ccc(S(=O)(=O)NCC(C)NS(=O)(=O)c2ccc(NC(C)=O)cc2)cc1 (configuration not stated)	-9.5	-9.5	-1.03	0.243	-3.0	37.3*
COc1ccc(NC(=O)COC(=O)c2c3c(nc4ccccc24)CCCC3)cc1	nt	-0.5	0.0942	nt	1.0	33.5*
Cc1nc(C(N)=O)nc2ccccc12	nt	nt	-0.0382	nt	nt	nt
Fc1ccccc1N1CCN(C(c2ccccn2)c2nnnn2C2CCCCC2)CC1 (configuration not stated)	25.5	5.1	0.0601	1.2	1.0	40.5*
NS(=O)(=O)c1ccc(NC(=O)Cn2ncc3c2-c2ccccc2OC3)cc1	nt	1.5	-1.28	nt	0.0	0.9
COc1ccc(-c2cc(C(F)(F)F)nc(N3CCN(c4ccccc4)CC3)n2)cc1OC	-1.2	nt	nt	nt	nt	nt
Cc1noc(NS(=O)(=O)c2ccc(NC(=O)Nc3ccc(Cl)c(Cl)c3)cc2)c1C	100.0*	0.3	0.0688	-2.56	13.0	3.6
Cc1ccc(C(C(=O)NC2CCCC2)N(Cc2cccs2)C(=O)CNC(=O)c2cccs2)o1 (configuration not stated)	65.8*	-4.2	-1.08	-1.05	-11.0	9.3
COc1cccc(N2CCN(c3ncnc4c3cnn4-c3ccc(C)cc3C)CC2)c1	30.0	3.5	1.15	-7.41*	-9.0	45.6*
CC1CCN(c2nc3c(c(=O)[nH]c(=O)n3C)n2CCSc2nc3ccccc3o2)CC1	-5.7	7.5	0.635	-0.819	0.0	-4.6
CC(C)COC(=O)N1CC(O)CC1C(=O)O (configuration not stated)	5.2	3.6	-0.153	-0.794	-14.0	3.7
CC(=O)c1ccc(-n2nnnc2SCC(=O)NNC(=O)c2ccco2)cc1	nt	5.7	-0.0959	nt	2.0	42.7*
COC(=O)c1ccccc1NC(=O)N1CCCC1	-10.9	3.2	-0.963	1.86	4.0	17.6
COC(=O)[C@H](Cc1ccccc1)NC(=O)NCc1cccs1	nt	2.6	-0.0278	nt	13.0	1.6
CC(NC(=O)c1ccccc1)C(c1cccs1)N1CCOCC1 (configuration not stated)	nt	-6.2	0.277	nt	-14.0	-0.3
COc1ccc(/C=N/n2cnnc2SCc2ccccc2)cc1	11.9	1.5	-0.443	0.015	-6.0	22.7
Cc1cc(C)n(-c2nc3ccccc3nc2N2CCCCCC2)n1	74.0*	4.7	0.0893	1.08	4.0	38.9*
CCOC(=O)c1ccc2c(c1)n(CC)c(/C=C/Nc1ccccc1)[n+]2CC	nt	-16.7	-1.11	nt	2.0	31.5*
CCCCn1c(N2CCC(Cc3ccccc3)CC2)nc2c1c(=O)[nH]c(=O)n2C	100.0*	7.4	0.986	nt	-14.0	63.0*
Cc1c(Cc2c(Cl)cccc2Cl)c(=O)ccn1C(C)c1ccccc1 (configuration not stated)	nt	4.1	1.28	nt	9.0	20.4
CCOC(=O)C(NC(C)=O)(Nc1ccc(F)cc1)C(F)(F)F (configuration not stated)	-22.6	1.1	-0.256	0.179	7.0	-1.8
